Laboratory results as given in the array DNA melting data of Ke et al. (doi:10.1101/2024.01.08.574731).

Tests used:
[1] = folding enthalpy; higher = less favourable; fluorescence melt of hairpins on a sequencing array, two-state fit; conditions: sodium 0.088 M
Summary of the method: (§1)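 Library hairpins on a sequenced MiSeq flow cell carried annealed Cy3 and quencher oligos, and their Cy3 fluorescence was imaged in 50 mM Na-HEPES pH 8.0 with 25 mM NaCl, in 2.5 °C steps up to 60 °C. Signals were normalised to Cy3 before quenching and to control constructs. Melting temperature and folding enthalpy were obtained from bootstrapped two-state fits, combined by inverse-variance weighting across four replicates, and the fitted temperatures were then raised by 9.35 °C to match UV melts.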

[2] = melting temperature; fluorescence melt of hairpins on a sequencing array, two-state fit, raised by 9.35 °C to match UV melts; conditions: sodium 0.088 M
Summary of the method: as §1

Sequence | folding enthalpy [1] | Tm [2]
GTGTGGGGAAACCCGCAC (((.(((....))).))) | -35.3 kcal/mol | 59.7 °C
GTGTGTCGAAAGACCCAC (((.(((....))).))) | -29 kcal/mol | 49.4 °C
GTGTGTGGAAACACATGC (..((((....))))..) | -18.8 kcal/mol | 49.6 °C
GTGTGTGGAAACATGCAC (((..((....))..))) | -27.4 kcal/mol | 43.3 °C
GTGTGTTCGAAAGAACAC (((..(((....)))))) | -15.7 kcal/mol | 64.2 °C
GTGTTACCGAAAGGTCAC (((..(((....)))))) | -23.6 kcal/mol | 43.6 °C
GTGTTAGGAAACCAACAC (((((.(....).))))) | -28.9 kcal/mol | 40 °C
GTGTTAGGAAACTAACAC (((((((....))))))) | -42.1 kcal/mol | 57.8 °C
GTGTTCCGAAAGGAGCAC (((.(((....))).))) | -41.8 kcal/mol | 59.3 °C
GTGTTCGAAAGAAACAC ((((((....))).))) | -28.1 kcal/mol | 47.1 °C
GTGTTCGAAAGAACGCAC ((((((....)))..))) | -12.4 kcal/mol | 48.4 °C
GTGTTCGAAAGAAGCAC ((((((....))).))) | -21.8 kcal/mol | 37.4 °C
GTGTTCGGAAACAAACAC (((((.(....).))))) | -29.7 kcal/mol | 37.8 °C
GTGTTGGAAACAACAC ((((((....)))))) | -35 kcal/mol | 56.8 °C
GTGTTGGGAAACTAGCAC (((.(.(....).).))) | -15.6 kcal/mol | 31.8 °C
GTGTTGGGAAACTGACAC ((((..(....)..)))) | -27.6 kcal/mol | 39.3 °C
GTGTTTGCGAAAGCACAC (((..(((....)))))) | -20.2 kcal/mol | 45.9 °C
GTGTTTGGAAACAAACAC (((((((....))))))) | -47.9 kcal/mol | 59.6 °C
GTTAAACGAAAGTTGAAC (((.(((....))).))) | -26 kcal/mol | 41.7 °C
GTTAACCCGAAAGGGAAC (((..(((....)))))) | -12.2 kcal/mol | 25.9 °C
GTTAACCGAAAGGTGAAC (((.(((....))).))) | -27.7 kcal/mol | 48.9 °C
GTTAACGAAAGTTATAAC ((((((....)))..))) | -13.3 kcal/mol | 26.4 °C
GTTAACGAAAGTTGAAAC ((((((....)))..))) | -11.1 kcal/mol | 24.9 °C

Sequence | folding enthalpy [1] | Tm [2]
GTTAACGGAAACGTTAAC (((((((....))))))) | -42.3 kcal/mol | 56.9 °C
GTTAAGCCGAAAGGCAAC (((..(((....)))))) | -10.5 kcal/mol | 32.9 °C
GTTAAGCGAAAGCTAAAC (((.(((....))).))) | -19.9 kcal/mol | 41.5 °C
GTTAAGGGAAACCCTAAC ((((.((....)).)))) | -14.2 kcal/mol | 30.3 °C
GTTAATGGAAACATTGAC ((.((((....)))).)) | -26.1 kcal/mol | 37.3 °C
GTTACAGGAAACTGCAAC (((.(((....))).))) | -23.4 kcal/mol | 35.8 °C
GTTACCCCGAAAGGGAAC (((..(((....)))))) | -16.5 kcal/mol | 32.9 °C
GTTACCCGAAAGGGAAC (((.(((....)))))) | -17.1 kcal/mol | 43.7 °C
GTTACCGAAAGGTAAC ((((((....)))))) | -34.6 kcal/mol | 66.4 °C
GTTACCGAAAGGTAGAAC ((((((....)))..))) | -10.1 kcal/mol | 29.3 °C
GTTACCGAAAGGTCTAAC ((((((....)))..))) | -9.14 kcal/mol | 29.2 °C
GTTACCGAAAGGTGTAAC ((((((....)))..))) | -14.9 kcal/mol | 32.2 °C
GTTACGGGAAACCGCAAC (((.(((....))).))) | -26 kcal/mol | 41.7 °C
GTTACTGAAAAGTAAC ((((((....)))))) | -33.8 kcal/mol | 49.4 °C
GTTACTGGAAACAGTAAC (((((((....))))))) | -60.8 kcal/mol | 54.1 °C
GTTAGACGAAAGTCCAAC (((.(((....))).))) | -17.3 kcal/mol | 38 °C
GTTAGAGAAATCTAAC ((((((....)))))) | -27.9 kcal/mol | 38.4 °C
GTTAGAGGAAACTCTAGC (.(((((....))))).) | -23.1 kcal/mol | 34.5 °C
GTTAGCCGAAAGGCGAAC (((.(((....))).))) | -20.5 kcal/mol | 57.6 °C
GTTAGCGAAAGCTAAAC ((((((....))).))) | -13.7 kcal/mol | 46.5 °C
GTTAGCGAAAGCTATAAC ((((((....)))..))) | -12.7 kcal/mol | 31.4 °C
GTTAGCGAAAGCTCAAC ((((((....))).))) | -11.8 kcal/mol | 32.7 °C
GTTAGCGAAAGCTGGAAC ((((((....)))..))) | -8.68 kcal/mol | 27 °C

Sequence | folding enthalpy [1] | Tm [2]
GTTAGCGAAAGCTGTAAC ((((((....)))..))) | -9.81 kcal/mol | 31.6 °C
GTTAGCGGAAACACTAAC (((((.(....).))))) | -30.3 kcal/mol | 36.6 °C
GTTAGCGGAAACGCCAAC (((.(((....))).))) | -17.3 kcal/mol | 37.4 °C
GTTAGTCGAAAGACGAAC (((.(((....))).))) | -25.6 kcal/mol | 49 °C
GTTAGTGGAAACGCTAAC (((((.(....).))))) | -31.8 kcal/mol | 45.3 °C
GTTAGTGGAAACGTTAAC ((((..(....)..)))) | -10.1 kcal/mol | 27.6 °C
GTTATACCGAAAGGTAAC (((..(((....)))))) | -10.4 kcal/mol | 32.8 °C
GTTATACGAAAGTAGAAC (((.(((....))).))) | -29.9 kcal/mol | 45.1 °C
GTTATCCCGAAAGGGAAC (((..(((....)))))) | -10 kcal/mol | 26.8 °C
GTTATCCGAAAGGAAAC (((.(((....)))))) | -14.5 kcal/mol | 31.5 °C
GTTATCCGAAAGGACAAC (((.(((....))).))) | -26.3 kcal/mol | 39.6 °C
GTTATCGAAAGATGAAC ((((((....))).))) | -13.2 kcal/mol | 26.4 °C
GTTATGCGAAAGCAGAAC (((.(((....))).))) | -31.5 kcal/mol | 55.9 °C
GTTATGGGAAACCATAGC (.(((((....))))).) | -24.1 kcal/mol | 36.9 °C
GTTATTGGAAACAATAAC (((((((....))))))) | -35 kcal/mol | 49.7 °C
GTTCAACGAAAGTTAAAC (((.(((....))).))) | -18.6 kcal/mol | 30.7 °C
GTTCAAGAAATTGAAC ((((((....)))))) | -29.2 kcal/mol | 45.1 °C
GTTCAAGCGAAAGCTAAC (((..(((....)))))) | -11.4 kcal/mol | 24.9 °C
GTTCACCGAAAGGTAAC (((.(((....)))))) | -16.3 kcal/mol | 36.3 °C
GTTCACCGAAAGGTCAAC (((.(((....))).))) | -18.4 kcal/mol | 33 °C
GTTCACGAAAGTGAAAAC ((((((....)))..))) | -11.7 kcal/mol | 40.5 °C
GTTCACGAAAGTGGGAAC ((((((....)))..))) | -13.3 kcal/mol | 35.4 °C
GTTCACGGAAACATGAAC (((((.(....).))))) | -21.1 kcal/mol | 36.6 °C

Sequence | folding enthalpy [1] | Tm [2]
GTTCACGGAAACGTGGAC ((.((((....)))).)) | -29.2 kcal/mol | 52.8 °C
GTTCACTCGAAAGAGAAC (((..(((....)))))) | -9.99 kcal/mol | 27.8 °C
GTTCAGCGAAAGCTTAAC (((.(((....))).))) | -30.2 kcal/mol | 40.9 °C
GTTCAGGGAAACTTGAGC (.(((.(....).))).) | -18.4 kcal/mol | 30.2 °C
GTTCCAGGAAACTGGAAC (((((((....))))))) | -42.2 kcal/mol | 60.4 °C
GTTCCAGGAAACTGGAGC (.(((((....))))).) | -19.6 kcal/mol | 47.2 °C
GTTCCCGAAAGGGAAAC ((((((....))).))) | -12.6 kcal/mol | 49.6 °C
GTTCCCGAAAGGGACAAC ((((((....)))..))) | -8.79 kcal/mol | 33.6 °C
GTTCCCGGAAACGAGAAC ((((.((....)).)))) | -30.2 kcal/mol | 40.8 °C
GTTCCGAAAGGAAC (((((....))))) | -29.5 kcal/mol | 66.9 °C
GTTCCGCGAAAGCGCAAC (((.(((....))).))) | -13.3 kcal/mol | 38.4 °C
GTTCCGGGAAACCGGAGC (.(((((....))))).) | -22.4 kcal/mol | 53.6 °C
GTTCCGGGAAACTGGAGC (.(((.(....).))).) | -21.2 kcal/mol | 36.1 °C
GTTCCTCGAAAGAGCAAC (((.(((....))).))) | -14.3 kcal/mol | 29.4 °C
GTTCGACGAAAGTCAAAC (((.(((....))).))) | -21.3 kcal/mol | 41.7 °C
GTTCGACGAAAGTCAAC (((.(((....)))))) | -15.8 kcal/mol | 36.8 °C
GTTCGAGAAATCGAAC ((((((....)))))) | -39.8 kcal/mol | 54.9 °C
GTTCGAGGAAACTCGAAC (((((((....))))))) | -42.3 kcal/mol | 65 °C
GTTCGAGGAAACTTGGAC ((.(.((....)).).)) | -16 kcal/mol | 31.2 °C
GTTCGCCGAAAGGCAAC (((.(((....)))))) | -12.5 kcal/mol | 43.3 °C
GTTCGCGAAAGCGGCAAC ((((((....)))..))) | -10.2 kcal/mol | 26.8 °C
GTTCGCGAAAGCGGTAAC ((((((....)))..))) | -11 kcal/mol | 30.7 °C
